Each structure is given as a SMILES string.

Usually Emax stands for the greatest response seen or fitted, relative to the assay's reference.

Common to all, as to format: functional, cell-based
In test [1] the target is 5-hydroxytryptamine receptor 2A (Homo sapiens) (UniProt P28223). Description: Antagonist activity at human 5-HT2A receptor assessed as inhibition of intracellular calcium mobilization by FLIPR assay. In outline: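 FLIPR Tetra calcium-dye assay at human 5-HT2A. Compounds without intrinsic activity that inhibited the fluorescence rise to the EC80 of 5-HT by at least 50% at 10 μM went on to Ke determination. For this, an 8-point half-log 5-HT concentration-response curve was run with and without a single antagonist concentration. Ke = [L]/(DR-1), where DR = A'/A (ratio of 5-HT EC50s).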

For test [2], the target named is T1, Alpha-1A adrenergic receptor (Homo sapiens) (UniProt P35348).
T1 sequence (whole entry): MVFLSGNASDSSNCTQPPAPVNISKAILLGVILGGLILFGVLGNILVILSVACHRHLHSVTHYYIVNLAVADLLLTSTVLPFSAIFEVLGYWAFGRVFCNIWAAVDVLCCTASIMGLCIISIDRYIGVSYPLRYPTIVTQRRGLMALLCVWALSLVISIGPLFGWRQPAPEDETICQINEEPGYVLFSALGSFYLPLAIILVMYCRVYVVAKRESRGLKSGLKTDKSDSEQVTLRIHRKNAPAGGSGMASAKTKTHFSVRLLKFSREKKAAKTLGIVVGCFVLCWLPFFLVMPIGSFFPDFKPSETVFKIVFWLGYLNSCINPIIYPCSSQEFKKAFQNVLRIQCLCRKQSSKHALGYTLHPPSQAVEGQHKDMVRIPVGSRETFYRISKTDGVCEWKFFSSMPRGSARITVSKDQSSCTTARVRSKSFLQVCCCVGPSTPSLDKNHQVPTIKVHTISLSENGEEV
Description: Antagonist activity at human alpha1A receptor assessed as inhibition of intracellular calcium mobilization by FLIPR assay. In outline: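 Human α1A-adrenergic receptor, FLIPR Tetra calcium-mobilization assay with a calcium-sensitive fluorescent dye. Ke was derived from agonist concentration-response EC50 shifts by a single antagonist concentration, using Ke = [L]/(DR-1) as for the 5-HT2A set.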
(Calcium assays in cells follow changes in intracellular calcium, usually with a dye or a luminescent sensor.)

The target of test [3] is 5-hydroxytryptamine receptor 2A (Homo sapiens) (UniProt P28223). In words: Agonist activity at human 5-HT2A receptor assessed as intracellular calcium mobilization at 10 uM by FLIPR assay. The procedure, abridged:
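Multi-well FLIPR Tetra screen at 10 μM for intrinsic activity at human 5-HT2A receptor. Read-out is receptor-mediated mobilization of internal calcium, detected with a calcium-sensitive fluorescent dye.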

Sequence of 5-hydroxytryptamine receptor 2A (Homo sapiens) (P28223 whole entry): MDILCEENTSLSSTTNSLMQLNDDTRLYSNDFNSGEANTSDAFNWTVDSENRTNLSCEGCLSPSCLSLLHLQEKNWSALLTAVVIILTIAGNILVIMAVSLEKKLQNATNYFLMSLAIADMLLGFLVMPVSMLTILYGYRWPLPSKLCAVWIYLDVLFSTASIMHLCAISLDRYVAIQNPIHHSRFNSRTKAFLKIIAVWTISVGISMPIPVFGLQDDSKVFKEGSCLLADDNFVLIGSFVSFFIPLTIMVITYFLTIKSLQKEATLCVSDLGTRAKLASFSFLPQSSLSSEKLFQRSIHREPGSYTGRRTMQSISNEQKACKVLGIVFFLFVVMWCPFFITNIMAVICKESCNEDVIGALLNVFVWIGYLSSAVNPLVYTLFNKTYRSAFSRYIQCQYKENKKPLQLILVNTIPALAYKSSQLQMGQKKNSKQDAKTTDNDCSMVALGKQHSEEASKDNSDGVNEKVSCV

Regarding `CCCCCOc1cc2c3c(c1OC)-c1cc4c(cc1CC3N(C)CC2)OCO4` (racemic), the figures for the Ke in test [1] and in test [2] were above 10000 nM and 449 nM, respectively.
As for `C=CCOc1c(OC)cc2c3c1-c1cc4c(cc1CC3N(C)CC2)OCO4` (racemic), the Ke is 70 nM in test [1] and above 10000 nM in test [2].
The corresponding values for `CCCCCCOc1c(OC)cc2c3c1-c1cc4c(cc1CC3N(C)CC2)OCO4` (racemic) are 71 nM and above 10000 nM.
As for `COc1cc2c3c(c1OC)-c1cc4c(cc1CC3N(C)CC2)OCO4` (racemic), the Ke in test [2] was found to be 36 nM.
With `COc1cc2c3c(c1OCCCO)-c1cc4c(cc1CC3N(C)CC2)OCO4` (racemic), the Ke was 708 nM in test [1] and above 10000 nM in test [2].
The corresponding values for `COc1cc2c3c(c1OCC1CCCCC1)-c1cc4c(cc1CC3N(C)CC2)OCO4` (racemic) are 1720 nM and above 10000 nM.
Consider `CCCCCN1CCc2cc(OC)c(OC)c3c2C1Cc1cc2c(cc1-3)OCO2` (racemic), for which the figures for the Ke in test [1] and in test [2] were above 10000 nM and 720 nM, respectively.
`CCCCOc1cc2c3c(c1OC)-c1cc4c(cc1CC3N(C)CC2)OCO4` (racemic): the Ke is 943 nM in test [1] and 234 nM in test [2].
Consider `COc1c(Br)c2c3c(c1OC)-c1cc4c(cc1CC3N(C)CC2)OCO4` (racemic), for which the results for the Ke in test [1] and in test [2] were 53 nM and above 10000 nM, respectively.
In the case of `COc1cc2c3c(c1OCCC(C)C)-c1cc4c(cc1CC3N(C)CC2)OCO4` (racemic), in test [3], the Emax is 19%. Further, the Ke in test [2] was above 10000 nM.
For the molecule `COc1cc2c3c(c1OC)-c1cc4c(cc1CC3N(CC1CC1)CC2)OCO4` (racemic), the Ke in test [1] is above 10000 nM; in test [2], 319 nM.
Taken in the same sequence, the figures for `CCCN1CCc2cc(OC)c(OC)c3c2C1Cc1cc2c(cc1-3)OCO2` (racemic) were above 10000 nM and 38 nM.
For `COc1cc2c3c(c1OCC1CCC1)-c1cc4c(cc1CC3N(C)CC2)OCO4` (racemic), the Emax in test [3] was 25%. Moreover, in test [2], the Ke is above 10000 nM.
In the case of `CCC(CC)COc1c(OC)cc2c3c1-c1cc4c(cc1CC3N(C)CC2)OCO4` (centres undefined), the Ke in test [1] is 806 nM; in test [2], above 10000 nM.
Taken in the same sequence, the figures for `CCOc1cc2c3c(c1OC)-c1cc4c(cc1CC3N(C)CC2)OCO4` (racemic) were 378 nM and 52 nM.
Consider `COc1cc2c3c(c1OCC(C)C)-c1cc4c(cc1CC3N(C)CC2)OCO4` (racemic), for which the Ke in test [1] is 367 nM; in test [2] it was above 10000 nM.
Taken in the same sequence, the figures for `COc1c(Br)c2c3c(c1OC)-c1c(Br)c4c(c(Br)c1CC3N(C)CC2)OCO4` (racemic) were 43 nM and above 10000 nM.
In the case of `COc1cc2c3c(c1OCC1CCCC1)-c1cc4c(cc1CC3N(C)CC2)OCO4` (racemic), the Emax in test [3] was 35%. Moreover, in test [2], the Ke was above 10000 nM.
For `CCN1CCc2cc(OC)c(OC)c3c2C1Cc1cc2c(cc1-3)OCO2` (racemic), the Ke in test [2] was 26 nM.
For `CCCOc1cc2c3c(c1OC)-c1cc4c(cc1CC3N(C)CC2)OCO4` (racemic), the Ke in test [1] is 389 nM; in test [2], 133 nM.
The corresponding values for `COc1c(OCC2CC2)cc2c3c1-c1cc4c(cc1CC3N(C)CC2)OCO4` (racemic) are 484 nM and 195 nM.
Consider `CCCCN1CCc2cc(OC)c(OC)c3c2C1Cc1cc2c(cc1-3)OCO2` (racemic), for which the Ke in test [1] was above 10000 nM; in test [2] it was 210 nM.
As for `COc1c(OCc2ccccc2)cc2c3c1-c1cc4c(cc1CC3N(C)CC2)OCO4` (racemic), the values for the Ke in test [1] and in test [2] were 154 nM and 1920 nM, respectively.

These data come from ChEMBL document CHEMBL1828541, “New aporphinoid 5-HT2A and α1A antagonists via structural manipulations of nantenine” (Bioorg Med Chem, 2011).
